Paper PMC7090343 (Heliyon, 2020)
Values after ≈ are worked out from the molar mass of the structure shown. Read-outs that look alike come from different tables or passages of the source. Marks after values point to notes of the source that are not given here.

Tests used:
human tyrosinase = conditions: ref An et al., 2010, cited from earlier work
[1] = In vitro antioxidation activity; conditions: DPPH assay, mean of three replicates; for EC50 (antioxidation activity), crude and partitioned extracts: Table 1 experiment
Procedure, shortened: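 Five concentrations of test compound or extract were prepared in DMSO. Each was mixed with 0.15 mM DPPH in methanol and held at 25 °C for 30 min, then A517 was read. Ascorbic acid served as reference standard. Antioxidation (%) = [(A control − A sample)/A control] × 100. EC50 came from linear and nonlinear regression of % activity against concentration. Triplicates were used.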

Row | Structure (SMILES) | Type of inhibition of human tyrosinase (human tyrosinase; for L-DOPA) | Type of inhibition of human tyrosinase (human tyrosinase; for tyrosine) | EC50 (antioxidation activity), crude and partitioned extracts [1] | EC50 (antioxidation activity), crude and partitioned extracts ([1]; listed as ascorbic acid) | EC50 value of pooled fractions after SG60CC ([1]; nonlinear regression, Table 4 experiment)
1 | O=C(O)/C=C/c1ccc(O)cc1 [p-coumaric acid] | competitive | mixed type |  |  | 
2 | O=C1O[C@H]([C@@H](O)CO)C(O)=C1O [Ascorbic acid, ascorbic acid] |  |  | 89.82^a μg/mL | 89.8 µg/mL (≈ 510 µM) | 71.5^a μg/mL
